# KCNQ1 inh: blocks the human KCNQ1 potassium channel; actives 1.3% (n = 310,000); P51787; CHO-K1 KCNQ1, FluxOR thallium flux fluorescence; active compounds read high; B-score at 10 µM;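 active = compounds whose thallium flux B-score, printed positive for inhibition, exceeds three library SD while starting fluorescence stays within three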;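 also: channel opened by potassium depolarization with thallium stimulus after 20 min compound exposure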
# KCNK3 inh: human KCNK3 channel inhibition, primary screen | actives 0.84% (n = 340,000) | B-score at 10 µM | CHO-KCNK3 thallium flux, FluxOR fluorescence; active compounds read low;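 active = B-score under library mean minus 4 SD, starting fluorescence ratio at most library mean plus 5 SD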;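 also: more negative B-score means stronger inhibition of thallium flux through KCNK3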
# Kir21 block: Kir2.1 (mouse) channel inhibition | actives 0.85% (n = 310,000) | HEK293-Kir2.1, FluxOR thallium flux fluorescence; active compounds read low | B-score at 10 µM | P35561 | AID 1672;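 active = fluorescence ratio B-score at or below minus 3 SD of library scores, with starting-brightness B-score within 2 SD, cut at about -4.2 in these data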;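 also: channel flux triggered by added potassium and thallium sulfate stimulus; B-score of peak minus minimum fluorescence over baseline after thallium stimulus; more negative B-score means stronger Kir2.1 block with less thallium influx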
# KCNQ1 pot: potentiates or activates the human KCNQ1 potassium channel. P51787. CHO-K1 KCNQ1, thallium flux FluxOR fluorescence; active compounds read high. B-score at 10 µM. actives 0.35% (n = 310,000). AID 2648;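 active = fluorescence ratio B-score, a plate-corrected score, at least three library SD, with initial intensity B-score within 5 SD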
#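 Assay system: CHO-K1 cells stably expressing KCNQ1; Medium: assay buffer with matched DMSO; Also added: K+/Tl+ depolarizing stimulus; Dosing: single dose; Timing: dye 90 min, compound 20 min, room temperature; Measured by: kinetic FluxOR thallium fluorescence, 10-s 1-Hz baseline, 110-s post-stimulus read; Read-out: peak-minus-minimum fluorescence over initial fluorescence, negative-control normalized, B-scored.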
# KCNK9 block: inhibitors of human KCNK9 two-pore domain potassium channel; HEK293 KCNK9, FluxOR thallium flux fluorescence; active compounds read low; B-score at 10 µM; actives 1.2% (n = 310,000); AID 488922;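 active = ratio B-score over 3 SD below the library mean, with starting fluorescence within 5 SD of its mean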;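 also: negative B-score means less thallium flux so channel inhibition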
# hERG rescue: shields human hERG channel from block by proarrhythmic agents; Q12809; CHO-hERG, FluxOR thallium flux, dofetilide IC70 present; activation (rescue from dofetilide block), less the hit threshold, % at 10 µM; actives 0.51% (n = 310,000); AID 1511;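 active = activation above the mean of controls blocked by dofetilide plus 5 SD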;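 also: thallium influx through hERG after potassium depolarization seen as dye fluorescence rise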
# Target sequence (Q12809 whole entry, looked up): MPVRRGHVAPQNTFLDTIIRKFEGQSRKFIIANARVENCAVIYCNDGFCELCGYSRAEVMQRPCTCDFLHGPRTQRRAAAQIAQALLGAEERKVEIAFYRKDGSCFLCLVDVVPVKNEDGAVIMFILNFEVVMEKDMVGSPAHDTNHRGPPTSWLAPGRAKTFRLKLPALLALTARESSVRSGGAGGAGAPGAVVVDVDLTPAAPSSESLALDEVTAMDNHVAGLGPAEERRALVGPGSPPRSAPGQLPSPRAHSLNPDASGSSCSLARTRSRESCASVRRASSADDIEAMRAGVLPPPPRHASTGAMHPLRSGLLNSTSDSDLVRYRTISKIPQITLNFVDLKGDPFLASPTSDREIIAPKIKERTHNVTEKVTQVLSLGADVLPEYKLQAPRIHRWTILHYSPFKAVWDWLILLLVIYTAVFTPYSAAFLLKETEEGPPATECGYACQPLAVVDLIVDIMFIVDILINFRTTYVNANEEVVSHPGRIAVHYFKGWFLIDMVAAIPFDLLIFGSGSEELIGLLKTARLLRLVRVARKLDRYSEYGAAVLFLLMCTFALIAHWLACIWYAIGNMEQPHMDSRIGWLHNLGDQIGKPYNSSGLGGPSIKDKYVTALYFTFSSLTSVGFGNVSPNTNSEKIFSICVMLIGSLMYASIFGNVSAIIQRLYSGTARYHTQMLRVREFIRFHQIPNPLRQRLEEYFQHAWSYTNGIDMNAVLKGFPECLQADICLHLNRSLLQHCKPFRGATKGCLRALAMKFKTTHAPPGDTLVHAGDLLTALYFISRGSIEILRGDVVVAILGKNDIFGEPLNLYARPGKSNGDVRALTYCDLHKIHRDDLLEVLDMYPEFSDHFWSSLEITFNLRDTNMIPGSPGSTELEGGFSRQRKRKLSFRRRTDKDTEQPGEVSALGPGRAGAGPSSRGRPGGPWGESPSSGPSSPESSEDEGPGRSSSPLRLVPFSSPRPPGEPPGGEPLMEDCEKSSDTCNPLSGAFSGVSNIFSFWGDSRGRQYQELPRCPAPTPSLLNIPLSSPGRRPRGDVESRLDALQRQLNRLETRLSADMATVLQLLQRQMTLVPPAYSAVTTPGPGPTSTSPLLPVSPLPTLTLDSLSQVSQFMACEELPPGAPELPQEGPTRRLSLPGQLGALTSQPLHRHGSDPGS
# Starred values were filed as active, the others as inactive; i = inactive; / = no result given. Most compounds without a hit are left out; they make up all but 3.7% or so of the library.
SMILES,KCNQ1 inh,KCNK3 inh,Kir21 block,KCNQ1 pot,KCNK9 block,hERG rescue
COc1ccc(CC(=O)NC(C)c2nnc(SCCOc3ccc(OC)cc3)n2C)cc1 (configuration not stated),i,i,-4.3*,i,i,-17
CC(C)(C)c1ccccc1NC(=O)c1c(O)c2cccc3c2n(c1=O)CC3,7*,/,-0.51,i,i,-6
COc1ccccc1-c1cccc([C@@H]2C[C@H]3[C@H](CON3C)CN2C(=O)C(C)(C)C)c1,/,i,/,/,/,/
Cc1nc2ccccc2c2oc(C(=O)Nc3ccc(C(C)C)cc3)cc12,9*,i,0.16,i,i,-8
COc1ccc(NC(=S)NCCc2ccccc2OC)c(OC)c1,i,i,-5.7*,i,i,-10
COc1cc(CNc2ccc(O)cc2)cc(Br)c1OCc1ccccc1,i,i,-0.52,i,i,-22
CCOC(=O)c1cc2c(=O)n3ccccc3nc2n(Cc2ccco2)c1=NC(=O)c1cccnc1,7*,i,-4.3,i,i,-23
CCCCOC(=O)c1cc(C)nc2ccc(Br)cc12,i,i,-0.62,i,i,6.5*
Cc1ccc(SCc2cc(=O)[nH]c(SCC(=O)Nc3cc(Cl)ccc3Cl)n2)cc1,i,i,-0.47,i,i,-10
Cc1cc(Cl)ccc1NC(=O)CCC(=O)N/N=C/c1cc([N+](=O)[O-])ccc1O,i,i,1.7,i,i,-10
CC1CCN(C(C(=O)Nc2ccc(C(C)C)cc2)c2ccc3c(c2)OCO3)CC1 (configuration not stated),i,i,0.12,i,-8.1*,-12
c1ccc2c(N3CCCCCC3)nc(-c3ccncc3)nc2c1,i,i,0.6,i,-6.6*,-16
N#Cc1nc(-c2ccc(Cl)cc2)oc1NCC1CCCO1 (configuration not stated),i,i,-1.6,i,i,-14
COc1ccc(-c2cn3nc(SCC(=O)NCC4CCCO4)ccc3n2)cc1 (configuration not stated),i,i,-0.4,i,i,-11
CCSc1ccccc1C(=O)NCCCn1ccnc1,i,i,1.1,i,i,4.8*
COc1ccc(CNc2ccc(Cl)cc2)cc1Cn1ccnc1,i,i,-4.3*,i,i,-14
O=C(CSc1nncn1-c1ccccc1)N1CCCC1,i,i,0.73,i,i,-1
COc1ccc(-c2nc(CSCC(=O)NCCC3=CCCCC3)c(C)o2)cc1OC,i,i,-5.1*,i,i,-13
COC(=O)c1cc(=O)n(Cc2ccc3c(c2)OCO3)c(=Nc2ccc(F)cc2)s1,6*,i,-2.2,i,-8*,-8
CCOP(=O)(OCC)c1nc(-c2ccccc2)oc1NCc1ccccc1,i,i,-1.5,i,i,-19
CCOC(=O)C(Cc1ccc(OC)c([N+](=O)[O-])c1)NC(=O)CCC(=O)Nc1ccc(OC)cc1 (configuration not stated),i,i,-0.67,i,i,-2
COC(=O)C1=C(C)N(Cc2ccccc2)C(=NCCc2cccnc2)N[C@H]1c1ccccc1,i,i,-11*,i,i,-7
COc1ccccc1Nc1cc(C(=O)NCc2cccnc2)c2ccccc2n1,i,i,0.23,i,i,-7
CC(C)NC(=O)C1(c2ccccc2)CC1(Cl)Cl (configuration not stated),i,i,0.11,i,i,-4
S=C(Nc1ccc(Oc2ccccc2)cc1)N1CCN(c2ccccn2)CC1,i,i,0.87,i,i,-3
SMILES,KCNQ1 inh,KCNK3 inh,Kir21 block,KCNQ1 pot,KCNK9 block,hERG rescue
CNc1c(NS(=O)(=O)c2cc(Cl)ccc2OC)c(=O)oc2ccccc12,i,i,0.57,i,i,-10
C[C@@]12C(=O)N(CCO)CC(=O)N1[C@H](/C=C/c1ccccc1)[C@@H]1C(=O)N(c3ccccc3)C(=O)[C@@H]12,i,i,0.19,i,i,-3
CCn1cc(C(=O)NC2CCCc3c2cnn3-c2cccc(C)c2C)cn1 (configuration not stated),8*,i,-0.25,i,i,-16
N#CC1c2ccccc2C=CN1C(=O)c1ccccc1 (configuration not stated),i,i,0.3,i,i,-8
COc1ccc(OC)c(S(=O)(=O)N2CCCC(C(=O)NC3CC3)C2)c1 (configuration not stated),/,i,/,/,/,/
CC(=O)c1c(O)c(C)c(O)c2c1OC1=CC(=O)C(C(C)=O)C(=O)[C@@]12C (some centres not stated),7*,i,-1.2,i,i,-18
O=[N+]([O-])c1cccc(-c2ccc(SCc3cccnc3)nn2)c1,6*,i,1.1,i,i,-8
N#Cc1nc(COc2ccccc2)oc1N1CCCCCC1,i,i,0.06,i,i,-15
Cc1cccc(CCN=c2c([N+](=O)[O-])nn(-c3ccccc3)n2O)c1,i,i,-4.3*,i,i,-8
Cc1noc(/C=C/c2ccc(-c3ccccc3Cl)o2)c1[N+](=O)[O-],7*,i,0.76,i,i,-6
COc1cccc(NC(=S)NCCC(c2ccccc2)c2ccccc2)c1,10*,i,-0.59,i,i,-10
CCc1ccc2[nH]c(O)c(N=Nc3nc(-c4ccccc4)cs3)c2c1,i,i,0.36,10*,i,7.2*
CCOc1cc(CNCCN2CCOCC2)ccc1OCc1ccccc1Cl,i,i,-4,i,i,-10
COc1ccccc1N1CN(S(=O)(=O)c2ccc(C)cc2)c2nc3ccccc3nc21,/,-9.9*,/,/,/,/
CCOC(=O)c1c(N2C(=O)Nc3ccccc3N2O)n[nH]c1-c1cccc(Cl)c1,i,i,0.11,36*,i,11*
CC(NCC(O)COC1CCC(C(C)(C)C)CC1)c1ccccc1 (configuration not stated),i,i,-8.6*,i,i,-14
Cc1ccc(NC(=O)CSCc2ccc(F)cc2)cc1,i,i,-0.55,i,i,-9
COc1cc(CNC2CCCCCCC2)cc(Cl)c1OC,i,i,-2.4,i,i,-6
Cc1cc(OCC(=O)OCC(=O)c2ccc[nH]2)ccc1Cl,/,i,/,/,/,/
COc1cccc(-c2nc(N3CCCCC3C)c3ccccc3n2)c1O (configuration not stated),8*,i,-0.09,i,i,-10
Cc1ccc2oc(C(=O)N3CCN(CCO)CC3)c(C)c2c1,i,i,-0.04,9*,i,8.5*
